Source: ChEMBL document CHEMBL2021883, “Amino acid, dipeptide and pseudodipeptide conjugates of ring-substituted 8-aminoquinolines: synthesis and evaluation of anti-infective, β-haematin inhibition and cytotoxic activities” (Eur J Med Chem, 2012)
≈ marks a conversion by molar mass, not a printed value. Calls of active or inactive are those of the source. Unless noted, the calls are words filed in the database; no cut-off is given here.

Experiments:
[1] = test system: Plasmodium falciparum; test: Antimalarial activity against chloroquine-sensitive Plasmodium falciparum D6 assessed as plasmodial LDH activity; format: functional, organism-based
[2] = test system: Plasmodium falciparum; test: Antimalarial activity against chloroquine-resistant Plasmodium falciparum W2 assessed as plasmodial LDH activity; format: functional, organism-based
[3] = test system: Vero; test: Cytotoxicity against african green monkey Vero cells upto 23.8 […] by neutral dye assay; format: cell-based, Chlorocebus sabaeus
Method in brief: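 Vero monkey kidney cells were exposed to compound up to a highest concentration of 23.8, with viability read by neutral red uptake.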

[4] = Inhibition of beta-hematin formation; format: functional
[5] = test system: Leishmania donovani; test: Antileishmanial activity against Leishmania donovani promastigote by Alamar Blue assay; format: functional, organism-based
[6] = Selectivity index, ratio of IC50 for african green monkey Vero cells to IC50 for chloroquine-sensitive Plasmodium falciparum D6; format: toxicity, cell-based; settings: Vero cells versus Plasmodium falciparum D6, read-out: Ratio IC50
[7] = Selectivity index, ratio of IC50 for african green monkey Vero cells to IC50 for chloroquine-resistant Plasmodium falciparum W2; format: toxicity, cell-based; settings: Vero cells versus Plasmodium falciparum W2, read-out: Ratio IC50
[8] = test system: Staphylococcus aureus; test: Antimicrobial activity against Staphylococcus aureus ATCC 29213 by CLSI method; format: functional, organism-based
[9] = test system: Staphylococcus aureus; test: Antimicrobial activity against methicillin-resistant Staphylococcus aureus ATCC 43300 by CLSI method; format: functional, organism-based
[10] = test system: Mycobacterium intracellulare; test: Antimicrobial activity against Mycobacterium intracellulare ATCC 23068 by Franzblau method; format: functional, organism-based
[11] = test system: Escherichia coli; test: Antimicrobial activity against Escherichia coli ATCC 35218 by CLSI method; format: functional, organism-based
[12] = test system: Pseudomonas aeruginosa; test: Antimicrobial activity against Pseudomonas aeruginosa ATCC 27853 by CLSI method; format: functional, organism-based
Method in brief: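 Antibacterial testing used CLSI/NCCLS broth dilution for aerobically growing bacteria, with 20 as the highest test concentration.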

[13] = test system: Aspergillus fumigatus; test: Antifungal activity against Aspergillus fumigatus; format: functional, organism-based
Method in brief: (§1)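 Yeasts and A. fumigatus were tested by broth microdilution following the NCCLS antifungal standards. The highest test concentration was 20.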

[14] = test system: Cryptococcus neoformans; test: Antifungal activity against Cryptococcus neoformans; format: functional, organism-based; method in brief: as §1
[15] = test system: Candida albicans; test: Antifungal activity against Candida albicans at 20 ug/ml; format: functional, organism-based
Method in brief: (§2)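 Broth dilution antifungal testing followed the NCCLS reference method for yeasts, with 20 as the highest test concentration. MIC was the lowest concentration with no detectable growth. MFC was the lowest concentration killing the organism.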

[16] = test system: Candida albicans; test: Fungicidal activity against Candida albicans at 20 ug/ml; format: functional, organism-based; method in brief: as §2
[17] = test system: Plasmodium berghei; test: Antimalarial activity against Plasmodium berghei blood-schizont in mouse malaria model assessed as elimination of parasitemia at 100 mg/kg, po for 4 days for 4 days measured after 7 days; format: functional, organism-based; design: dose 100 mg/kg
Method in brief: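 P. berghei-infected mice, 6 per group, received compound orally once daily for 4 days at 10, 25, 50 or 100 mg/kg/day. "Active" meant all treated animals were parasitaemia-negative up to D+7. "Curative" meant complete parasite elimination with survival to D+60. Outcomes were recorded as cured/total.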

[18] = test system: Candida albicans; test: Antifungal activity against Candida albicans; format: functional, organism-based; method in brief: as §1
[19] = Plasmodium falciparum, D6, read-out: IC50
[20] = Plasmodium falciparum, W2, read-out: IC50
[21] = Leishmania donovani, read-out: IC50

| Compound | IC50 [1, 19] [µg/mL] | IC50 [2, 20] [µg/mL] | IC50 [3] | IC50 [4] [µM] | IC90 ([5]; Leishmania donovani) [µg/mL] | IC50 [5, 21] [µg/mL] | selectivity ratio [6] | selectivity ratio [7] | Activity [8] | Activity [9] | Activity [10] | Activity [11] | Activity [12] | Activity [13] | IC50 [14] [µg/mL] | MFC [14] [µg/mL] | MIC [14] [µg/mL] | Activity [15] | Activity [16] | IC90 [5] | other results |
| --- | --- | --- | --- | --- | --- | --- | --- | --- | --- | --- | --- | --- | --- | --- | --- | --- | --- | --- | --- | --- | --- |
| COc1cc(NC(C)CCCNC(=O)[C@@H](CCCNC(=N)N)NC(=O)[C@H](N)CCCNC(=N)N)c2ncccc2c1 (stereo partly specified) | 1.3 (≈ 2.27 µM) | 1.7 (≈ 2.97 µM) | Non-toxic | 32 | 36 (≈ 63 µM) | 17 (≈ 29.7 µM) | > 18.3 | > 14 | inactive | inactive | inactive | inactive | inactive | inactive | 7 (≈ 12.2 µM) | 10 (≈ 17.5 µM) | 10 (≈ 17.5 µM) | inactive | inactive |  |  |
| COc1cc(NC(C)CCCNC(=O)[C@@H](CCCN)NC(=O)[C@H](N)CCCN)c2ncccc2c1 (stereo partly specified) |  | 4.76 (≈ 9.76 µM) | Non-toxic | 420 |  | 40 (≈ 82 µM) |  | > 5 | inactive | inactive | inactive | inactive | inactive | inactive | 3.5 (≈ 7.18 µM) | 5 (≈ 10.3 µM) | 5 (≈ 10.3 µM) | inactive | inactive | inactive | IC50 [1]: Not Active |
| COc1cc(NC(C)CCCNC(=O)[C@H](CCCN)NC(=O)[C@@H](N)CCCN)c2ncccc2c1 (stereo partly specified) |  |  | Non-toxic | > 1000 | 20 (≈ 41 µM) | 4 (≈ 8.2 µM) |  |  | inactive | inactive | inactive | inactive | inactive | inactive | 5.5 (≈ 11.3 µM) | 20 (≈ 41 µM) | 10 (≈ 20.5 µM) | inactive | inactive |  | IC50 [1]: Not Active; IC50 [2]: Not Active; Activity [17]: Active |
| COc1cc(NC(C)CCCNC(=O)[C@H](CCCCN)NC(=O)[C@@H](N)CCCCN)c2nc(C(C)(C)C)ccc2c1 (stereo partly specified) | 0.63 (≈ 1.1 µM) | 0.4 (≈ 0.7 µM) | Non-toxic | 73 | 39 (≈ 68.2 µM) | 19 (≈ 33.2 µM) | > 37.7 | > 59.5 | inactive | inactive | inactive | inactive | inactive | inactive | 3.5 (≈ 6.12 µM) | 5 (≈ 8.74 µM) | 5 (≈ 8.74 µM) | inactive | inactive |  | Activity [17]: Active |
| COc1cc(NC(C)CCCNC(=O)C[C@H](NC(=O)[C@@H](N)CCCNC(=N)N)C(=O)O)c2ncccc2c1 (stereo partly specified) | 3 (≈ 5.65 µM) | 2.9 (≈ 5.47 µM) | Non-toxic | 120 |  |  | > 7.9 | > 8.2 | inactive | inactive | inactive | inactive | inactive |  |  |  |  |  |  | inactive | IC50 [5]: Not Active |
| COc1cc(NC(C)CCCNC(=O)NCCC[C@@H](N)C(=O)O)c2nc(C(C)(C)C)ccc2c1 (stereo partly specified) | 4.2 (≈ 8.87 µM) | 4.76 (≈ 10.1 µM) | Non-toxic | 250 |  |  | > 5.5 | 5 | inactive | inactive | inactive | inactive | inactive |  |  |  |  |  |  | inactive | IC50 [5]: Not Active |
| COc1cc(NC(C)CCCNC(=O)C[C@H](NC(=O)[C@@H](N)CCCN)C(=O)O)c2nc(C(C)(C)C)ccc2c1 (stereo partly specified) | 2.7 (≈ 4.96 µM) | 3 (≈ 5.51 µM) | Non-toxic | 40 | 36 (≈ 66.1 µM) | 20 (≈ 36.7 µM) | > 8.8 | > 7.9 | inactive | inactive | inactive | inactive | inactive | inactive | 4 (≈ 7.34 µM) | 20 (≈ 36.7 µM) | 20 (≈ 36.7 µM) |  |  |  | IC50 [18]: 15 µg/mL (≈ 27.5 µM); MFC [18]: 20 µg/mL (≈ 36.7 µM); MIC [18]: 20 µg/mL (≈ 36.7 µM) |
